Data reported in ChEMBL document CHEMBL2390926, “Identification of novel FLT3 kinase inhibitors” (Eur J Med Chem, 2013).
Activity calls are given as the source filed them. The rule behind the calls is not given here.

What was measured:
[1] = molecular target: T1, Receptor-type tyrosine-protein kinase FLT3 (Mus musculus) (UniProt Q00342); assay: Inhibition of FLT3 phosphorylation in mouse Ba/F3 cells transfected with FLT3-ITD cells at 500 nM after 90 mins by Western blot analysis; type: cell-based; details: BaF3
T1 sequence (whole entry): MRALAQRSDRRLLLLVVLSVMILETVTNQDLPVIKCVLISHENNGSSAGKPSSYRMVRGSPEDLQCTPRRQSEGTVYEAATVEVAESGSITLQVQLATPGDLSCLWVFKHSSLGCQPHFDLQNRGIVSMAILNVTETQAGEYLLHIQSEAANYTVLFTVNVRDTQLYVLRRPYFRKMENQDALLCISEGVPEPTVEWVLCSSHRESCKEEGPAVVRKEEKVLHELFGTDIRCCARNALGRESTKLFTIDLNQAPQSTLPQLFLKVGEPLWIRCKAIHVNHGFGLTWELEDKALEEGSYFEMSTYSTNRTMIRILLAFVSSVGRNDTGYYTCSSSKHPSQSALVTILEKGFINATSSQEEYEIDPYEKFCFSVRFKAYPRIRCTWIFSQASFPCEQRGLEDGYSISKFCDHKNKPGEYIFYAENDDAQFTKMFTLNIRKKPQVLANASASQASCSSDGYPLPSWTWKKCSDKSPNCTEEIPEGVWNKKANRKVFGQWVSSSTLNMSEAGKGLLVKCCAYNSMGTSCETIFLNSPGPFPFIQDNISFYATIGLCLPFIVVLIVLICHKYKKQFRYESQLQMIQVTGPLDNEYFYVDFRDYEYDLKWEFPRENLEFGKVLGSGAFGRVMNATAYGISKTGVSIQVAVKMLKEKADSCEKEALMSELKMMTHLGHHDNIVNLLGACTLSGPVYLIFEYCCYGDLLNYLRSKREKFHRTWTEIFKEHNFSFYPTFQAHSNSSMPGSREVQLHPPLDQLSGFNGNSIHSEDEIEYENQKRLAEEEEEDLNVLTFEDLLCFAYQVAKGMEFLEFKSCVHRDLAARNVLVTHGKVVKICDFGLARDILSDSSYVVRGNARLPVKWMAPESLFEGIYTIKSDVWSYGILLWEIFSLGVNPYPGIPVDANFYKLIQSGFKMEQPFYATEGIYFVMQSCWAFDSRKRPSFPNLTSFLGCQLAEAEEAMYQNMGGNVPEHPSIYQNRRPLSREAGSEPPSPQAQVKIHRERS
Method in brief: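 Ba/F3-FLT3-ITD cells were treated for 90 min with increasing doses. They were lysed in buffer with 1 mM NaVO4 and protease inhibitors, then reduced and run on Bis-Tris 4–12% gels for Western blot. Phospho-FLT3 and phospho-STAT5 were detected, with total FLT3 and STAT5 as loading controls.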

[2] = system: MOLM-13; assay: Cytotoxicity against human MOLM13 cells after 72 hrs by plate reader analysis; type: functional, cell-based; details: MOLM-13, 72 h
[3] = Cytotoxicity against mouse BA/F3 cells transfected with FLT3-ITD after 24 hrs by plate reader analysis in presence of IL3; details: BaF3, 24 h
[4] = molecular target: T2, Tyrosine-protein kinase receptor TYRO3 (Homo sapiens) (UniProt Q06418); assay: Inhibition of TYRO3 (unknown origin) transfected in mouse Ba/F3 cells at 1 uM after 24 hrs; type: cell-based; details: BaF3
T2 sequence (whole entry): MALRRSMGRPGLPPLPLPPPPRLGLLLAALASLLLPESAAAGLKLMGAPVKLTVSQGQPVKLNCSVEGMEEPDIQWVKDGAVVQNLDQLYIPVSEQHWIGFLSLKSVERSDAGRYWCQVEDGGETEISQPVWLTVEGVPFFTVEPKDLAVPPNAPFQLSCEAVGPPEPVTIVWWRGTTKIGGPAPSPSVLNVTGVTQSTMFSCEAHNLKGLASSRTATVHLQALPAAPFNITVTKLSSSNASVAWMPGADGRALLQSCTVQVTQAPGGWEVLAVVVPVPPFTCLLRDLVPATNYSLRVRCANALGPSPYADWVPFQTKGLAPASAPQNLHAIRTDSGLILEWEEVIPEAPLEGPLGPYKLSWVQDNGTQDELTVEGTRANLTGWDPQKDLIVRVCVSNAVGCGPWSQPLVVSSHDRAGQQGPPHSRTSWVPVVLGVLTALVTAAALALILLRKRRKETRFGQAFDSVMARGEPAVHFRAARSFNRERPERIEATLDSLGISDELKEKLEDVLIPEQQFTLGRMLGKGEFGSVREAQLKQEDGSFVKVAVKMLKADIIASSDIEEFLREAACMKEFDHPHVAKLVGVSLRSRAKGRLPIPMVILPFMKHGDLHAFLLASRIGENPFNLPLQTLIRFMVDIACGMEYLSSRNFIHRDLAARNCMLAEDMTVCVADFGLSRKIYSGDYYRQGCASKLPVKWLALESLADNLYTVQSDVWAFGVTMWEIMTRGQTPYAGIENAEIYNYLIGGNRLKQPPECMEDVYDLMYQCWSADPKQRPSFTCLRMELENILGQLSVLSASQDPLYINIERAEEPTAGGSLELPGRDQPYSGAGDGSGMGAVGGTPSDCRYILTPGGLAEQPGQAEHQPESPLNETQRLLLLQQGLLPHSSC

| SMILES | inhibition [1] | EC50 [2] [µM] | EC50 [3] [µM] | inhibition [4] |
| --- | --- | --- | --- | --- |
| Cc1cccc(C(=O)Nc2cc(-c3ccc(F)cc3)n[nH]2)c1 | Active | 0.63 | 21 | inactive |
| Cc1ccc(-n2cnc3cc(Nc4nnc(C)c5ccccc45)ccc32)cc1 | Active | 0.332 | 19 |  |
| Cc1ccc(-c2cc(NC(=O)c3ccc(F)cc3)[nH]n2)cc1 | Active | 0.612 | 23 | inactive |
| Fc1ccc(-c2n[nH]cc2-c2ccncc2)cc1Cl | Active | 0.258 | 16 |  |
| COc1ccc(C(=O)Nc2cc(-c3ccccc3)[nH]n2)cc1 |  | 0.292 | 18 | inactive |
